The results in this text go back to ChEMBL document CHEMBL1155794, “Novel N1-substituted 1,3-dihydro-2H-benzimidazol-2-ones as potent non-nucleoside reverse transcriptase inhibitors” (Bioorg Med Chem, 2008).

Structures are written as SMILES.

Data set [1] in a line: Cytotoxicity against human MT4 cells. The data set is classed as cell-based. Put shortly: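 MT-4 cell viability measured after exposure to compound dilutions; CC50 taken as concentration lowering viability by 50%.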
Data set [2] in a line: Selectivity index, ratio of CC50 for human MT4 cells to EC50 for HIV1 3B. It is filed as toxicity, cell-based. To be noted: read-out: Ratio CC50/EC50.
The target in data set [3] is Human immunodeficiency virus type 1 reverse transcriptase (Human immunodeficiency virus 1, UniProt Q72547). The data set is described as follows: Inhibition of HIV1 reverse transcriptase RNA-dependent DNA polymerase activity assessed as incorporation of radioactive dTTP into poly(rA)/oligo(DT).
Data set [4] concerns Human immunodeficiency virus 1. Nature of the data set: Antiviral activity against HIV1 3B in human MT4 cells assessed as virus-induced cytopathogenicity after 5 days. The data set is classed as functional, organism-based. The following applies: Human immunodeficiency virus 1, 3B, MT4, 120 h. Put shortly: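 MT-4 cells infected and treated with serial dilutions, incubated at 37 °C for 5 days; viable cell count determined; EC50 = concentration reducing virus-induced cytopathicity by 50%.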

Broadly, the CC50 is the concentration that lowers cell viability or growth by half. Low values mean greater toxicity to the cells, high ones lower toxicity to the cells. Usually IC50 stands for the concentration needed to halve the response being measured. As usually defined, the EC50 is the midpoint of the concentration-response curve. `Cc1cc(C)cc(Cn2c(=S)[nH]c3ccc(Cl)cc32)c1` registered a CC50 in data set [1] of 305 nM. Besides, the selectivity ratio in data set [2] worked out at 4. Besides, the IC50 in data set [3] is 46 nM. Moreover, the EC50 in data set [4] worked out at 76 nM.

`O=c1[nH]c2cc(F)c(Cl)cc2n1Cc1c(F)cccc1F`: in data set [1], the CC50 turned out to be 267000 nM. Besides, in data set [2], the selectivity ratio is 9. Besides, the IC50 in data set [3] was found to be 140 nM. For the same compound, the EC50 in data set [4] turned out to be 29000 nM.

In the case of `Cc1ccc2[nH]c(=O)n(S(=O)(=O)c3cc(F)cc(F)c3)c2c1`, in data set [1], the midpoint of cytotoxicity, the CC50, lay at 23400 nM. In data set [2], the selectivity ratio is 360. Also, the IC50 in data set [3] is 200 nM. The EC50 in data set [4] turned out to be 65 nM.

With `O=c1[nH]c2cc(F)c(Cl)cc2n1Cc1cc(F)cc(F)c1`, the CC50 in data set [1] is greater than 400000 nM. The IC50 in data set [3] was found to be 3 nM. Moreover, the EC50 in data set [4] was greater than 33900 nM.

`O=c1[nH]c2ccc(Cl)cc2n1S(=O)(=O)c1c(F)cccc1F`: in data set [1], the CC50 amounted to 194000 nM. The selectivity ratio in data set [2] was found to be 124. Further, the IC50 in data set [3] worked out at 30000 nM. The EC50 in data set [4] is 1570 nM.

For `Cc1cc(C)cc(S(=O)(=O)n2c(=O)[nH]c3ccc(Cl)cc32)c1`, in data set [2], the selectivity ratio is 17800.

In the case of `Cc1cc(C)cc(Cn2c(=O)[nH]c3ccc(C)cc32)c1`, in data set [1], the CC50 was found to be 856 nM. In addition, in data set [2], the selectivity ratio turned out to be 11. Moreover, the IC50 in data set [3] came out at 76900 nM. Besides, the EC50 in data set [4] was found to be 75 nM.

In turn, `O=c1[nH]c2ccc(C(F)(F)F)cc2n1Cc1c(F)cccc1F` yielded a CC50 in data set [1] greater than 424000 nM. Moreover, the selectivity ratio in data set [2] was greater than 77. Also, in data set [3], the IC50 stood at 17 nM. Further, in data set [4], the EC50 worked out at 5500 nM.

In turn, `Fc1cccc(F)c1Cn1c(=S)[nH]c2ccc(Cl)cc21` registered a CC50 in data set [1] of 5950 nM. Moreover, the selectivity ratio in data set [2] was determined as 8. The EC50 in data set [4] turned out to be 740 nM.

`Cc1cc(C)cc(S(=O)(=O)n2c(=O)[nH]c3cc(F)c(Cl)cc32)c1` yielded a CC50 in data set [1] of 140000 nM. In data set [2], the selectivity ratio worked out at 310. Further, the IC50 in data set [3] was determined as 158 nM. In addition, in data set [4], the EC50 came to 450 nM.

`Cc1ccc2[nH]c(=O)n(Cc3c(F)cccc3F)c2c1`: the CC50 in data set [1] is 236000 nM. In data set [2], the selectivity ratio turned out to be 13. Further, the IC50 in data set [3] is greater than 100000 nM. Also, the EC50 in data set [4] was 18600 nM.

For the compound `CC(=O)n1c(=O)n(Cc2cc(F)cc(F)c2)c2cc(Cl)ccc21`, in data set [1], the CC50 amounted to 40400 nM. The selectivity ratio in data set [2] was 24. The IC50 in data set [3] came out at 38500 nM. Also, the EC50 in data set [4] stood at 1660 nM.

`Cc1cc(C)cc(Cn2c(=O)[nH]c3ccc(C(F)(F)F)cc32)c1`: the CC50 in data set [1] was found to be 37400 nM. The selectivity ratio in data set [2] stood at 88. Further, the IC50 in data set [3] came to 280 nM. The EC50 in data set [4] was determined as 425 nM.

In data set [1], `Cc1ccc2[nH]c(=O)n(S(=O)(=O)c3c(F)cccc3F)c2c1` showed a CC50 of 2220 nM. The selectivity ratio in data set [2] is 11. The IC50 in data set [3] was 1300 nM. The EC50 in data set [4] worked out at 195 nM.

As for `O=c1[nH]c2ccc(Cl)cc2n1S(=O)(=O)c1cc(F)cc(F)c1`, it took 202000 nM to reach half-maximal cytotoxicity in data set [1] (CC50). For the same compound, the selectivity ratio in data set [2] was 2930. Moreover, in data set [3], the IC50 is 100 nM. In addition, in data set [4], the EC50 was 69 nM.

Regarding `CC(=O)n1c(=O)n(Cc2c(F)cccc2F)c2cc(Cl)ccc21`, the cytotoxic concentration (CC50) in data set [1] came out at 102000 nM. Also, in data set [2], the selectivity ratio turned out to be 190. Moreover, the IC50 in data set [3] was greater than 100000 nM. Further, the EC50 in data set [4] is 534 nM.

On to `Fc1cc(F)cc(Cn2c(=S)[nH]c3ccc(Cl)cc32)c1`, for which the midpoint of cytotoxicity in data set [1], the CC50, lay at 1200 nM. Also, in data set [2], the selectivity ratio turned out to be 2. Besides, the IC50 in data set [3] is 160 nM. For the same compound, the EC50 in data set [4] is greater than 737 nM.

In the case of `O=c1[nH]c2ccc(Cl)cc2n1Cc1cc(F)cc(F)c1`, the CC50 in data set [1] was greater than 424000 nM. For the same compound, the selectivity ratio in data set [2] is greater than 1470. Further, the IC50 in data set [3] was 100 nM. Further, the EC50 in data set [4] stood at 289 nM.

With `CC(=O)n1c(=O)n(Cc2cc(C)cc(C)c2)c2cc(Cl)ccc21`, in data set [1], the CC50 was 7180 nM. Further, the selectivity ratio in data set [2] came to 614. Further, the IC50 in data set [3] is greater than 100000 nM. Also, the concentration for a half-maximal effect (EC50) in data set [4] was 11.7 nM.

`O=c1[nH]c2ccc(Cl)cc2n1Cc1c(F)cccc1F` gave a CC50 in data set [1] greater than 424000 nM. The selectivity ratio in data set [2] was greater than 1890.

On to `O=C1Nc2ccc(Cl)cc2[C@@](C#CC2CC2)(C(F)(F)F)O1` [EFAVIRENZ], for which the CC50 in data set [1] was greater than 6000 nM.

Compound `Cc1cc(C)cc(S(=O)(=O)n2c(=O)[nH]c3ccc(C)cc32)c1` came in with a CC50 in data set [1] greater than 308000 nM. The selectivity ratio in data set [2] was greater than 48900. Further, in data set [3], the IC50 was found to be 100 nM. The EC50 in data set [4] is 6.3 nM.

As to `Cc1cc(C)cc(Cn2c(=O)[nH]c3ccc(Cl)cc32)c1`, in data set [2], the selectivity ratio came out at 281.

In turn, `Cc1ccc2[nH]c(=O)n(Cc3cc(F)cc(F)c3)c2c1` returned a CC50 in data set [1] of 73000 nM. For the same compound, the selectivity ratio in data set [2] is less than 1. Also, the half-inhibitory concentration (IC50) in data set [3] is greater than 400000 nM. Further, in data set [4], the EC50 was greater than 73000 nM.

In data set [1], `Cc1ccnc2c1NC(=O)c1cccnc1N2C1CC1` [NEVIRAPINE] displayed a CC50 greater than 15000 nM.

In turn, `Cc1cc(C)cc(Cn2c(=O)[nH]c3cc(F)c(Cl)cc32)c1` showed a CC50 in data set [1] greater than 410000 nM. Moreover, in data set [2], the selectivity ratio was greater than 438. In data set [3], the IC50 is greater than 100000 nM. In addition, the EC50 in data set [4] stood at 938 nM.
